# KCNQ1 inh – inhibitors of human KCNQ1 channel, primary screen, cell-based, thallium flux, high-throughput | Potassium voltage-gated channel subfamily KQT member 1 (Homo sapiens), P51787 | CHO-K1 KCNQ1, FluxOR thallium flux fluorescence; stronger effect = higher value | B-score at 10 µM | 310,000 compounds, 1.3% hits;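 active = compounds whose thallium flux B-score, printed positive for inhibition, exceeds three library SD while starting fluorescence stays within three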;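 note: channel opened by potassium depolarization with thallium stimulus after 20 min compound exposure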
# hERG rescue – hERG rescue from dofetilide block, primary screen, cell-based, CHO-hERG, FluxOR thallium flux, dofetilide IC70; Voltage-gated inwardly rectifying potassium channel KCNH2 (Homo sapiens), Q12809; activation (rescue from dofetilide block), less the hit threshold, % at 10 µM; 310,000 compounds, 0.51% hits; AID 1511, 2009; dofetilide IC70 present;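 active = activation above the mean of controls blocked by dofetilide plus 5 SD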;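 note: thallium influx through hERG after potassium depolarization seen as dye fluorescence rise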
# Kir21 block – inhibitors of mouse Kir2.1 inward-rectifier potassium channel. 310,000 compounds, 0.85% hits. B-score at 10 µM. AID 1672, 2009. HEK293-Kir2.1, FluxOR thallium flux fluorescence; stronger effect = lower value;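 active = fluorescence ratio B-score at or below minus 3 SD of library scores, with starting-brightness B-score within 2 SD, cut at about -4.2 in these data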;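 note: channel flux triggered by added potassium and thallium sulfate stimulus; B-score of peak minus minimum fluorescence over baseline after thallium stimulus; more negative B-score means stronger Kir2.1 block with less thallium influx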
# KCNK9 block – KCNK9 potassium channel inhibitors, primary screen, HEK293 cells, thallium flux. FluxOR thallium flux fluorescence; stronger effect = lower value. AID 488922, 2010. B-score at 10 µM. 310,000 compounds, 1.2% hits;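 active = ratio B-score over 3 SD below the library mean, with starting fluorescence within 5 SD of its mean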;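 note: negative B-score means less thallium flux so channel inhibition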
# KCNK3 inh – human KCNK3 channel inhibitors, primary screen, CHO cells, FluxOR thallium flux, B-score. FluxOR fluorescence; stronger effect = lower value. 340,000 compounds, 0.84% hits. Potassium channel subfamily K member 3 (Homo sapiens), O14649. B-score at 10 µM. AID 602410, 2012;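 active = B-score under library mean minus 4 SD, starting fluorescence ratio at most library mean plus 5 SD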;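 note: more negative B-score means stronger inhibition of thallium flux through KCNK3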
# Target sequence (O14649 whole entry, looked up): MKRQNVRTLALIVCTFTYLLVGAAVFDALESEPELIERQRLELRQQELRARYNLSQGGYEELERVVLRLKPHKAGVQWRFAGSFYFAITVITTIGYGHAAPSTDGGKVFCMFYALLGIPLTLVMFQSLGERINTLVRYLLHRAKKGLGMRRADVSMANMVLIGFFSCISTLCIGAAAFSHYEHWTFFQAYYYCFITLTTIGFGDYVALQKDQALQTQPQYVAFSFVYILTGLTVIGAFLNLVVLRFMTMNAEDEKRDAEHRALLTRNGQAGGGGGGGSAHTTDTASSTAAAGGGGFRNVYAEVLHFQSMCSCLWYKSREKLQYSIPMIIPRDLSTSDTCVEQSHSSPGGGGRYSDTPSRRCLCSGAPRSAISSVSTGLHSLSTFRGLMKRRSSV
# KCNQ1 pot – potentiators or activators of KCNQ1 channel, primary screen, cell-based, thallium flux, high-throughput | Potassium voltage-gated channel subfamily KQT member 1 (Homo sapiens), P51787 | CHO-K1 KCNQ1, thallium flux FluxOR fluorescence; stronger effect = higher value | B-score at 10 µM | 310,000 compounds, 0.35% hits | AID 2648, 2010;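 active = fluorescence ratio B-score, a plate-corrected score, at least three library SD, with initial intensity B-score within 5 SD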
#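 assay system = CHO-K1 cells stably expressing KCNQ1 | medium = assay buffer, equal DMSO in all wells | timing = 37 °C overnight plating, 90-min dark dye load, 20-min compound pretreatment | measured by = kinetic FluxOR thallium fluorescence, 10-s 1-Hz baseline, 110-s post-stimulus read | measure = fluorescence change relative to baseline, converted to B score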
# KCNK3 inh conf – retest of human KCNK3 channel inhibitors, confirmation, CHO cells, FluxOR thallium flux, triplicate. shares compounds with KCNK3 inh. FluxOR fluorescence; 0% buffer, 100% carvedilol maximal block. ratio percent of control, % at 10 µM. 2,400 compounds, 99% hits. AID 651638, 2012;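 active = ratio percent of control, averaged over triplicates, above buffer control mean plus 5 SD, cut at about 64% in these data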;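 note: ratio is the fluorescence rise from min to max over baseline after thallium stimulus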
# KCNK3 noninduced – thallium flux inhibition in non-induced cells, primary screen, counter-screen for KCNK3 inhibitor project, cell-based, non-induced KCNK3 line, FluxOR thallium, triplicate; shares compounds with KCNK3 inh; non-induced KCNK3 parental cells; stronger effect = lower value; thallium flux ratio (lower = more inhibition) at 10 µM; 2,400 compounds, 40% hits;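 active = thallium flux ratio, averaged over three wells, more than 5 SD below the buffer control mean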;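 note: host cells are CHO cells without KCNK3 induction; ratio is peak minus trough fluorescence over baseline then normalized to buffer controls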
# An asterisk follows results filed as active; i = inactive; / = not tested or not shown. This is a sample that favours compounds with a hit; in the whole collection about 3.8% have one here.
SMILES,KCNQ1 inh,hERG rescue,Kir21 block,KCNK9 block,KCNK3 inh,KCNQ1 pot,KCNK3 inh conf,KCNK3 noninduced
COc1ccc(-n2c(C)cc(C(=O)CN3C(=O)c4ccccc4C3=O)c2C)cc1,i,-5.9,0.76,i,i,i,/,/
COc1ccccc1NC(=O)c1cc(Br)ccc1Cl,i,-11.2,-0.66,i,i,i,/,/
O=C(C1CCC1)N1CCc2cc(S(=O)(=O)N3CCCCC3)ccc21,i,-7.4,-0.52,i,i,i,/,/
CCOC(=O)/C(C#N)=C/c1c(N2CCN(c3ccc(OC)cc3)CC2)nc2c(C)cccn2c1=O,i,-7.9,-0.02,i,-12*,i,83.0*,0.152*
COc1ccc(Br)cc1C(=O)Nc1ccccc1N1CCCC1,i,-11.5,0.16,i,-9.84*,i,111.0*,0.147*
CCc1nnc(NC(=O)C2CCN(C(=O)c3ccco3)CC2)s1,i,-0.6,-0.85,i,-8.84*,i,80.7*,i
COc1cc2c(=O)n(CCCC(=O)NCC3CCCO3)c(=O)n(CC(=O)c3ccc(F)cc3)c2cc1OC (centres undefined),i,-12.8,1.67,i,i,i,/,/
Cc1nn(-c2ccc(Cl)c(Cl)c2)c(=O)c2ccccc12,i,-2.6,2.45,i,-11.3*,i,105.0*,i
C=CCn1c(-c2ccccc2)cc(SC)c(C#N)c1=O,i,-2.4,1.8,i,-9.45*,i,83.7*,i
Cc1ccc(S(=O)(=O)Nc2ccc(N(C)S(=O)(=O)c3ccc(C)cc3)cc2)cc1,i,-9.2,-1.84,-7.02*,i,i,85.7*,i
CCOC(=O)/C(C#N)=C/c1cc(C)n(-c2ccc(C)cc2)c1C,i,-3.8,-0.21,i,-9.58*,i,109.7*,i
COC(=O)C(C)Sc1nc2ccsc2c(=O)n1Cc1ccccc1 (centres undefined),i,-14.0,-0.24,i,-9.42*,i,93.7*,i
COc1ccc(OC)c(S(=O)(=O)N2CCC(C(=O)NCc3ccc4c(c3)OCO4)CC2)c1,i,-12.1,-1.03,i,i,i,/,/
CCc1ccc(N2CC(C(=O)OCc3nc4ccsc4c(=O)[nH]3)CC2=O)cc1 (centres undefined),/,/,/,/,i,/,/,/
N#C/C(=C/c1ccc(-c2ccc(S(=O)(=O)N3CCOCC3)cc2)o1)C(=O)NC1CC1,/,/,/,/,i,/,/,/
COc1ccc(CC(=O)Nc2ccc(C(N)=O)cc2)cc1,i,-7.9,-0.47,i,i,i,/,/
CCN1C(=O)C(CC(=O)Nc2ccc(OC)cc2)N(CCCN2CCN(c3ccc(F)cc3)CC2)C1=S (centres undefined),i,-4.8,0.23,i,i,i,/,/
Cc1ccc(C(=O)C2CCN(S(=O)(=O)c3ccc(C(=O)O)cc3)CC2)cc1,i,-12.8,1.24,i,i,i,/,/
Fc1c(F)c(F)c(N=Cc2ccc3ncccc3c2)c(F)c1F,i,-5.5,0.94,i,i,i,/,/
CCOc1ccccc1/C=N/N1CCN(Cc2ccccc2)CC1,i,-5.8,-0.79,i,-11.1*,i,83.3*,i
O=[N+]([O-])c1cc(C(F)(F)F)ccc1NCC1CCCO1 (centres undefined),i,-0.2,0.76,i,-9.69*,i,70.3*,i

# From PubChem
